Experimental data published in ChEMBL document CHEMBL4715796, “Discovery of Chromane Containing Hepatitis C Virus (HCV) NS5A Inhibitors with Improved Potency against Resistance-Associated Variants” (J Med Chem, 2016).

What was measured:
Format in all cases: cell-based
[1] = tested on: Huh-7; assay: Inhibition of NS5A in Hepatitis C virus subtype 3a infected in human HuH7 cells assessed as reduction in viral replication by luciferase reporter gene assay
How it was run: (§1)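 Transient replicon assay with GT1a-H77, GT1b-Con1 or chimeric replicons, electroporated into a Huh7-derived cell line. Percent inhibition of replication, read as a drop in luciferase signal, was calculated at each concentration to give EC90. Values are means of at least two experiments.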

[2] = tested on: Huh-7; assay: Inhibition of NS5A in Hepatitis C virus subtype 1a infected in human HuH7 cells assessed as reduction in viral replication by luciferase reporter gene assay; how it was run: as §1
[3] = tested on: T1, Nonstructural protein 5A (Hepatitis C virus), Q5L478 [Y93H]; assay: Inhibition of NS5A Y93H mutant in Hepatitis C virus subtype 1a infected in human HuH7 cells assessed as reduction in viral replication by luciferase reporter gene assay; settings: Huh-7
T1 sequence (whole entry): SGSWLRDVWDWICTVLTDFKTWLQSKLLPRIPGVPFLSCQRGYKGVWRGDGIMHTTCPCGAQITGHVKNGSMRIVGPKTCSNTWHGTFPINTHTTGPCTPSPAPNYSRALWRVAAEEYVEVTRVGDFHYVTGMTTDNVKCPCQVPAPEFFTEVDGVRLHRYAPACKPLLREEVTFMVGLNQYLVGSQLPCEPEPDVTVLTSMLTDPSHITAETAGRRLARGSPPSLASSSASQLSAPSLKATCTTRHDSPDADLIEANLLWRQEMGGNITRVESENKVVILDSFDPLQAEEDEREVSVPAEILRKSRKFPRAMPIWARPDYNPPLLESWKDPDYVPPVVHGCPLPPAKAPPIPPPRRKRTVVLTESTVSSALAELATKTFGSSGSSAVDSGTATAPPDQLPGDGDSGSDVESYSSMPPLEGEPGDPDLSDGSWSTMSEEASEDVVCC
How it was run: (§2)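 NS5A resistance variants engineered into GT1a-H77 or GT1b-Con1 replicons. Each variant replicon is transfected transiently by electroporation into a Huh7-derived cell line. Percent inhibition is taken from the drop in luciferase signal at each compound concentration, and EC90 is calculated from these. Values are means of at least two experiments.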

[4] = tested on: Nonstructural protein 5A (Hepatitis C virus), Q5L478 [UNDEFINED MUTATION]; assay: Inhibition of NS5A L31V mutant in Hepatitis C virus subtype 1a infected in human HuH7 cells assessed as reduction in viral replication by luciferase reporter gene assay; settings: Huh-7; how it was run: as §2
[5] = tested on: Huh-7; assay: Inhibition of NS5A in Hepatitis C virus subtype 2b infected in human HuH7 cells assessed as reduction in viral replication by luciferase reporter gene assay; how it was run: as §1
[6] = tested on: Huh-7; assay: Inhibition of NS5A in Hepatitis C virus subtype 1b infected in human HuH7 cells assessed as reduction in viral replication by luciferase reporter gene assay; how it was run: as §1
[7] = tested on: Huh-7; assay: Inhibition of NS5A in Hepatitis C virus subtype 4a infected in human HuH7 cells assessed as reduction in viral replication by luciferase reporter gene assay; how it was run: as §1

| SMILES | EC90 [1] | EC90 [2] | EC90 [3] | EC90 [4] | EC90 [5] | EC90 [6] | EC90 [7] |
| --- | --- | --- | --- | --- | --- | --- | --- |
| COC(=O)N[C@H](C(=O)N1CCC[C@H]1c1ncc(-c2cc(F)c3c(c2)OC(c2ccc4cccnc4c2)n2c-3cc3cc(-c4cnc([C@@H]5CCCN5C(=O)[C@@H](NC(=O)OC)C(C)C)[nH]4)ccc32)[nH]1)C(C)C (stereo not given in full) | 0.3 nM | 0.01 nM | 4 nM | 0.2 nM | 3 nM | – | – |
| COC(=O)N[C@H](C(=O)N1CCC[C@H]1c1ncc(-c2cc(F)c3c(c2)OC(c2ccc4c(c2)CC2CC2(C)O4)n2c-3cc3cc(-c4cnc([C@@H]5CCCN5C(=O)[C@@H](NC(=O)OC)C(C)C)[nH]4)ccc32)[nH]1)C(C)C (mixture of isomers) | 0.03 nM | 0.005 nM | 1 nM | – | 5 nM | – | – |
| COC(=O)N[C@H](C(=O)N1CCC[C@H]1c1ncc(-c2cc(F)c3c(c2)OC(c2ccc4c(c2)CCCO4)n2c-3cc3cc(-c4cnc([C@@H]5CCCN5C(=O)[C@@H](NC(=O)OC)C(C)C)[nH]4)ccc32)[nH]1)C(C)C (stereo not given in full) | 0.02 nM | 0.003 nM | 4 nM | – | 7 nM | – | – |
| COC(=O)N[C@H](C(=O)N1CCC[C@H]1c1ncc(-c2cc(F)c3c(c2)OC(c2ccc4c(c2)OCC(=O)N4C)n2c-3cc3cc(-c4cnc([C@@H]5CCCN5C(=O)[C@@H](NC(=O)OC)C(C)C)[nH]4)ccc32)[nH]1)C(C)C (stereo not given in full) | 0.01 nM | 0.002 nM | 3 nM | – | 2 nM | – | – |
| COC(=O)N[C@H](C(=O)N1CCC[C@H]1c1ncc(-c2cc(F)c3c(c2)OC(c2ccc4c(c2)OCC4)n2c-3cc3cc(-c4cnc([C@@H]5CCCN5C(=O)[C@@H](NC(=O)OC)C(C)C)[nH]4)ccc32)[nH]1)C(C)C (mixture of isomers) | 0.1 nM | 0.02 nM | 6 nM | 0.5 nM | 3 nM | – | – |
| COC(=O)N[C@H](C(=O)N1CCC[C@H]1c1ncc(-c2cc(F)c3c(c2)OC(c2ccc4c(c2)CC[C@H](C)O4)n2c-3cc3cc(-c4cnc([C@@H]5CCCN5C(=O)[C@@H](NC(=O)OC)C(C)C)[nH]4)ccc32)[nH]1)C(C)C (stereo not given in full) | 0.01 nM | 0.004 nM | 3 nM | – | 7 nM | – | – |
| COC(=O)N[C@H](C(=O)N1CCC[C@H]1c1ncc(-c2cc(F)c3c(c2)OC(c2cccc4ccccc24)n2c-3cc3cc(-c4cnc([C@@H]5CCCN5C(=O)[C@@H](NC(=O)OC)C(C)C)[nH]4)ccc32)[nH]1)C(C)C (stereo not given in full) | 0.1 nM | 0.01 nM | 32 nM | 0.09 nM | 31 nM | – | – |
| COC(=O)N[C@H](C(=O)N1CCC[C@H]1c1ncc(-c2cc(F)c3c(c2)OC(c2ccc4c(c2)COCC4)n2c-3cc3cc(-c4cnc([C@@H]5CCCN5C(=O)[C@@H](NC(=O)OC)C(C)C)[nH]4)ccc32)[nH]1)C(C)C (stereo not given in full) | 0.02 nM | 0.003 nM | 2 nM | – | 4 nM | – | – |
| COC(=O)N[C@H](C(=O)N1CCC[C@H]1c1ncc(-c2cc(F)c3c(c2)OC(c2ccc4c(c2)CC[C@@H](C)O4)n2c-3cc3cc(-c4cnc([C@@H]5CCCN5C(=O)[C@@H](NC(=O)OC)C(C)C)[nH]4)ccc32)[nH]1)C(C)C (stereo not given in full) | 0.02 nM | 0.005 nM | 2 nM | – | 7 nM | – | – |
| COC(=O)N[C@H](C(=O)N1CCC[C@H]1c1ncc(-c2cc(F)c3c(c2)OC(c2ccc4c(c2)OC(F)(F)O4)n2c-3cc3cc(-c4cnc([C@@H]5CCCN5C(=O)[C@@H](NC(=O)OC)C(C)C)[nH]4)ccc32)[nH]1)C(C)C (stereo not given in full) | 0.1 nM | 0.004 nM | 8 nM | 0.5 nM | 5 nM | – | – |
| COC(=O)N[C@H](C(=O)N1CCC[C@H]1c1ncc(-c2cc(F)c3c(c2)OC(c2ccc4c(c2)COC4)n2c-3cc3cc(-c4cnc([C@@H]5CCCN5C(=O)[C@@H](NC(=O)OC)C(C)C)[nH]4)ccc32)[nH]1)C(C)C (stereo not given in full) | 0.02 nM | 0.003 nM | 5 nM | – | 2 nM | – | – |
| COC(=O)N[C@H](C(=O)N1CCC[C@H]1c1ncc(-c2cc(F)c3c(c2)OC(c2ccc4c(c2)O[C@H](C)CC4)n2c-3cc3cc(-c4cnc([C@@H]5CCCN5C(=O)[C@@H](NC(=O)OC)C(C)C)[nH]4)ccc32)[nH]1)C(C)C (stereo not given in full) | 0.01 nM | 0.003 nM | 0.7 nM | 0.02 nM | 0.9 nM | 0.005 nM | 0.005 nM |
| COC(=O)N[C@H](C(=O)N1CCC[C@H]1c1ncc(-c2cc(F)c3c(c2)OC(c2ccc4c(c2)CCC(C)(C)O4)n2c-3cc3cc(-c4cnc([C@@H]5CCCN5C(=O)[C@@H](NC(=O)OC)C(C)C)[nH]4)ccc32)[nH]1)C(C)C (stereo not given in full) | 0.03 nM | 0.005 nM | 0.9 nM | – | 2 nM | – | – |
| COC(=O)N[C@H](C(=O)N1CCC[C@H]1c1ncc(-c2cc(F)c3c(c2)OC(c2ccc4c(c2)CCCC4)n2c-3cc3cc(-c4cnc([C@@H]5CCCN5C(=O)[C@@H](NC(=O)OC)C(C)C)[nH]4)ccc32)[nH]1)C(C)C (stereo not given in full) | 0.01 nM | 0.005 nM | 2 nM | – | 2 nM | – | – |
| COC(=O)N[C@H](C(=O)N1CCC[C@H]1c1ncc(-c2cc(F)c3c(c2)OC(c2ccc4c(c2)OC(C)(C)CC4)n2c-3cc3cc(-c4cnc([C@@H]5CCCN5C(=O)[C@@H](NC(=O)OC)C(C)C)[nH]4)ccc32)[nH]1)C(C)C (stereo not given in full) | 0.02 nM | 0.005 nM | 1 nM | – | 2 nM | – | – |
| COC(=O)N[C@H](C(=O)N1CCC[C@H]1c1ncc(-c2cc(F)c3c(c2)OC(c2ccc4c(c2)OCO4)n2c-3cc3cc(-c4cnc([C@@H]5CCCN5C(=O)[C@@H](NC(=O)OC)C(C)C)[nH]4)ccc32)[nH]1)C(C)C (stereo not given in full) | 1 nM | 0.008 nM | 4 nM | 0.2 nM | 3 nM | – | – |
| COC(=O)N[C@H](C(=O)N1CCC[C@H]1c1ncc(-c2cc(F)c3c(c2)OC(c2ccc4c(c2)OCCC4(F)F)n2c-3cc3cc(-c4cnc([C@@H]5CCCN5C(=O)[C@@H](NC(=O)OC)C(C)C)[nH]4)ccc32)[nH]1)C(C)C (stereo not given in full) | 0.007 nM | 0.002 nM | 0.7 nM | 0.01 nM | 0.2 nM | 0.002 nM | 0.002 nM |
| COC(=O)N[C@H](C(=O)N1CCC[C@H]1c1ncc(-c2cc(F)c3c(c2)OC(c2ccc4ccccc4c2)n2c-3cc3cc(-c4cnc([C@@H]5CCCN5C(=O)[C@@H](NC(=O)OC)C(C)C)[nH]4)ccc32)[nH]1)C(C)C (stereo not given in full) | 0.04 nM | 0.02 nM | 7 nM | 0.2 nM | 1 nM | – | – |
| COC(=O)N[C@H](C(=O)N1CCC[C@H]1c1ncc(-c2cc(F)c3c(c2)OC(c2ccc4c(c2)OCC(=O)N4)n2c-3cc3cc(-c4cnc([C@@H]5CCCN5C(=O)[C@@H](NC(=O)OC)C(C)C)[nH]4)ccc32)[nH]1)C(C)C (stereo not given in full) | 0.4 nM | 0.01 nM | 32 nM | – | 22 nM | – | – |
| COC(=O)N[C@H](C(=O)N1CCC[C@H]1c1ncc(-c2cc(F)c3c(c2)OC(c2ccc4c(c2)O[C@@H](C)CC4)n2c-3cc3cc(-c4cnc([C@@H]5CCCN5C(=O)[C@@H](NC(=O)OC)C(C)C)[nH]4)ccc32)[nH]1)C(C)C (stereo not given in full) | 0.009 nM | 0.007 nM | 0.9 nM | 0.04 nM | 0.7 nM | 0.005 nM | 0.007 nM |
